# Results reported in ChEMBL document CHEMBL3588833 (ACS Med Chem Lett, 2015).
# Activity calls are given as the source filed them.
# Legend:
# [1] = biological target: T1, Sodium channel protein type 10 subunit alpha (Homo sapiens, UniProt Q9Y5Y9); test: Inhibition of human Nav1.8 expressed in HEK293 cells assessed as reduction in blue fluorescent signal by VSP-FRET assay; format: cell-based
# Outline: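 hNav1.8 stably expressed in an in-house HEK293 line; membrane-potential VSP-FRET read-out; IC50 from at least three tests on three separate assay runs.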
# [2] = Plasma clearance in rat at 2 mg/kg, po; format: ADME, organism-based
# [3] = biological target: T2, Sodium channel protein type 9 subunit alpha (Homo sapiens, UniProt Q15858); test: Inhibition of human Nav1.7 expressed in HEK293 cells by IonWorks Quattro assay
# T2 sequence (Q15858 whole entry): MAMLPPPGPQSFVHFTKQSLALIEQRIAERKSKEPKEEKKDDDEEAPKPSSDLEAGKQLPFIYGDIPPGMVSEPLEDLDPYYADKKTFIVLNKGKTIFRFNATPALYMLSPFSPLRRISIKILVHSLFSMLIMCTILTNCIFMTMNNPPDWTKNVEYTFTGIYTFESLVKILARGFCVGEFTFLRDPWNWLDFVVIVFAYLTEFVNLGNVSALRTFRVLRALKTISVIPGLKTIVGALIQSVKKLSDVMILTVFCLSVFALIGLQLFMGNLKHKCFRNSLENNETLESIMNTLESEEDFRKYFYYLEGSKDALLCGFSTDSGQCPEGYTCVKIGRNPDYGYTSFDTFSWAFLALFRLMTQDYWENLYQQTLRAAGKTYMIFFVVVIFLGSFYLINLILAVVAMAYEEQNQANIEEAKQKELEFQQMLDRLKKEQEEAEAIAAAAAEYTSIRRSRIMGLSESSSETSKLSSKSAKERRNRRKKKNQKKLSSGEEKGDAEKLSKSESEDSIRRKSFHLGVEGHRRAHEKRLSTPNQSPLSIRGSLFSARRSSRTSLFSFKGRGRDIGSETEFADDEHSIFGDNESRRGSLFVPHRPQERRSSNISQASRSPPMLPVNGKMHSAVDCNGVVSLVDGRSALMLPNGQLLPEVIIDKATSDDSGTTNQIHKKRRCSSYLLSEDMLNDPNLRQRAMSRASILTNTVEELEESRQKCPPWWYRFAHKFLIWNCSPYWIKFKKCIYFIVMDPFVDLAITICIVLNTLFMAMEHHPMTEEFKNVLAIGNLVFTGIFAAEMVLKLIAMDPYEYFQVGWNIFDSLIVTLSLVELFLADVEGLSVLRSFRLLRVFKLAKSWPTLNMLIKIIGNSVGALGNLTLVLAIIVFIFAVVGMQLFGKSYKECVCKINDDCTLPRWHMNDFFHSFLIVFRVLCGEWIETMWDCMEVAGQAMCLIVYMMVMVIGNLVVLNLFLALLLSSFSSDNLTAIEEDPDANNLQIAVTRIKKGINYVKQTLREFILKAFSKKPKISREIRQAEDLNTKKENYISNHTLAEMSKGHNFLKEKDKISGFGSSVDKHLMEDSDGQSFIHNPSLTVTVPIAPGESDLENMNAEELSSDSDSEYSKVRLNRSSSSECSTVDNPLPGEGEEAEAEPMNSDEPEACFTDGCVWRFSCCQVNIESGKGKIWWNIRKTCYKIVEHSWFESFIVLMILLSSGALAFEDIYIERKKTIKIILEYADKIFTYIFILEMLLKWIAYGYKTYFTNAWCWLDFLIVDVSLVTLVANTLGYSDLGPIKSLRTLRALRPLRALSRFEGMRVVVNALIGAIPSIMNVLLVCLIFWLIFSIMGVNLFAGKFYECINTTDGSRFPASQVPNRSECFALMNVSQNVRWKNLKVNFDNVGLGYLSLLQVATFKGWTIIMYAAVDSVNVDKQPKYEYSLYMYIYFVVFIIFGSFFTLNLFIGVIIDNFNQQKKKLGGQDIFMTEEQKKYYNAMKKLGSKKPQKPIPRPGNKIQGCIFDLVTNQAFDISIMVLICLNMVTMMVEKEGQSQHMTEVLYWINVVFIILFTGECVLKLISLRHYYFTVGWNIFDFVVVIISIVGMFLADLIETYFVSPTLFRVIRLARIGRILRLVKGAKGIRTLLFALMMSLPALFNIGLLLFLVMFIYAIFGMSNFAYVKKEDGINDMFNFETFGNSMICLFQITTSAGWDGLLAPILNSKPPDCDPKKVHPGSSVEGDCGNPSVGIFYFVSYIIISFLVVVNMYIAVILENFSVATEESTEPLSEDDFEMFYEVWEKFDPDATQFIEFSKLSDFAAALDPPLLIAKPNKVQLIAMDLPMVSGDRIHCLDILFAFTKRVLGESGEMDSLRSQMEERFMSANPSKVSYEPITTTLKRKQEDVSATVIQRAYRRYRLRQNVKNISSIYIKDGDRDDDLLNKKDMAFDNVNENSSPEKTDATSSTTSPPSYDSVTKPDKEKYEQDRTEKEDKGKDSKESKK
# [4] = Tmax in rat at 2 mg/kg, po; format: ADME, organism-based; conditions: in vivo
# [5] = biological target: Sodium channel protein type 5 subunit alpha (Homo sapiens, UniProt Q14524); test: Inhibition of human Nav1.5 expressed in HEK293 cells by IonWorks Quattro selectivity assay; format: cell-based
# [6] = biological target: Sodium channel protein type 1 subunit alpha (Homo sapiens, UniProt P35498); test: Inhibition of human Nav1.1 expressed in HEK293 cells by IonWorks Quattro selectivity assay; format: cell-based
# [7] = Inhibition of Voltage gated sodium channel-mediated TTX-r current in rat DRG neurons by manual patch clamp electrophysiology; conditions: DRG neuron
# [8] = Oral bioavailability in rat at 2 mg/kg; format: ADME, organism-based; conditions: in vivo
# [9] = biological target: T1, Sodium channel protein type 10 subunit alpha; test: Inhibition of human Nav1.8/beta1 expressed in HEK293 cells by manual patch clamp electrophysiology; format: cell-based
# Outline: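 Recombinantly expressed human Nav1.8 with β1 subunit, recorded by manual whole-cell patch clamp electrophysiology. Inhibition was measured at the channel's V0.5 of inactivation, and IC50 values were derived from these recordings, with the number of determinations (n) reported per compound.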
# Rattus norvegicus [10] = test: Antallodynic effect in Sprague-Dawley rat tibial nerve transection-induced mechanical allodynia model assessed as 50% shift in paw withdrawal threshold in ipsilateral paw at 40 mg/kg, single dose after 1.5 hrs (reference value: 1.7 +/- 0.3 g); format: functional
# Outline: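 Tibial nerve transection neuropathic pain model in rat; single dose of 40 mg/kg; 50% paw withdrawal threshold of ipsilateral hindpaw measured 1.5 h post-dose against pre-dose baseline; pregabalin 10 mg/kg as comparator; mean ± SEM, P < 0.05 significance.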
# [11] = Half life in rat at 1 mg/kg, iv; format: ADME, organism-based; conditions: in vivo
# [12] = Volume of distribution in rat at 1 mg/kg, iv; format: ADME, organism-based; conditions: in vivo
# [13] = Inhibition of Voltage gated sodium channel-mediated TTX-R current in human DRG neurons by manual patch clamp electrophysiology; conditions: DRG neuron
# [14] = Unbound plasma concentration in Sprague-Dawley rat at 40 mg/kg single dose; format: ADME, organism-based
# [15] = Plasma clearance in rat at 1 mg/kg, iv; format: ADME, organism-based
# Rattus norvegicus [16] = test: Toxicity in Sprague-Dawley rat assessed as effect on vertical or horizontal movement at 250 mg/kg, po single dose; format: organism-based; conditions: in vivo
# Outline: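 Rats given a single oral dose of 250 mg/kg; horizontal and vertical locomotor movements compared with vehicle-treated controls.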
# [17] = Plasma clearance in rat at 5 mg/kg, po; format: ADME, organism-based
# [18] = Volume of distribution in rat at 2 mg/kg, iv; format: ADME, organism-based; conditions: in vivo
# [19] = biological target: Voltage-gated inwardly rectifying potassium channel KCNH2 (Homo sapiens, UniProt Q12809)
# Voltage-gated inwardly rectifying potassium channel KCNH2, sequence (Q12809 whole entry): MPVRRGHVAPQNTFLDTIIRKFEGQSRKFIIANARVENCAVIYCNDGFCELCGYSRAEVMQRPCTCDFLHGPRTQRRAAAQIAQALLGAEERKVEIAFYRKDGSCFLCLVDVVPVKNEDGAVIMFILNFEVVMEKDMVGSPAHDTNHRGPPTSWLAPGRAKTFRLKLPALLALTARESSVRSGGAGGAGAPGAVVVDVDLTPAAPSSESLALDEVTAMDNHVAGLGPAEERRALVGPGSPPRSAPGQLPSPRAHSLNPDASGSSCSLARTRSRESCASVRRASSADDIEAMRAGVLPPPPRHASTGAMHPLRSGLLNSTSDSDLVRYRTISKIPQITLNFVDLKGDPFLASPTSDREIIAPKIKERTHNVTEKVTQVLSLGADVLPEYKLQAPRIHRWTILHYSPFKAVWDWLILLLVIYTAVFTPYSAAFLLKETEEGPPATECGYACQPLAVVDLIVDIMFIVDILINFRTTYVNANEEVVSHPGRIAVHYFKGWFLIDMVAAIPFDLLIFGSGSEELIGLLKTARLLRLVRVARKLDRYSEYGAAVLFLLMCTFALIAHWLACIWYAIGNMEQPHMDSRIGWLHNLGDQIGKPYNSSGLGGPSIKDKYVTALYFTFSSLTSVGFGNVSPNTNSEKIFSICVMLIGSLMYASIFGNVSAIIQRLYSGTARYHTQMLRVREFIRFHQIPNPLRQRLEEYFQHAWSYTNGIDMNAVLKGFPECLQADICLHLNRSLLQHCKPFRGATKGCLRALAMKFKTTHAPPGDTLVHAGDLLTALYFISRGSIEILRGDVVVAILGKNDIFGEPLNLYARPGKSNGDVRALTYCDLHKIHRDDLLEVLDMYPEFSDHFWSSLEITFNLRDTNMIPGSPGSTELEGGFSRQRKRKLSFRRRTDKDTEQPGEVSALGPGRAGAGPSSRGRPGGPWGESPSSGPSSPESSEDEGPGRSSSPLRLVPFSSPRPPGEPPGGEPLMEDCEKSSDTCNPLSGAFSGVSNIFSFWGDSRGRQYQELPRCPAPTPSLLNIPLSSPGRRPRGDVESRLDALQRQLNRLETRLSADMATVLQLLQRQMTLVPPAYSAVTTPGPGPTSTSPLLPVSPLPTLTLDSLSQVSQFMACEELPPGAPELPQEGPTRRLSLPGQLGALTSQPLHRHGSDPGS
# [20] = Tmax in rat at 5 mg/kg, po; format: ADME, organism-based; conditions: in vivo
# [21] = Oral bioavailability in rat at 5 mg/kg; format: ADME, organism-based; conditions: in vivo
# [22] = biological target: T3, Sodium channel protein type 2 subunit alpha (Homo sapiens, UniProt Q99250); test: Inhibition of human Nav1.2 expressed in SHSY5Y cells assessed as reduction in blue fluorescent signal by VSP-FRET assay; format: cell-based, SH-SY5Y
# [23] = Intrinsic clearance in human liver microsomes; format: ADME; conditions: read-out: CLH
# [24] = Plasma clearance in rat at 2 mg/kg, iv; format: ADME, organism-based
# [25] = Half life in rat at 5 mg/kg, po; format: ADME, organism-based; conditions: in vivo
# [26] = biological target: T3, Sodium channel protein type 2 subunit alpha; test: Inhibition of human Nav1.2 expressed in HEK293 cells by IonWorks Quattro selectivity assay; format: cell-based
# Rattus norvegicus [27] = test: Antallodynic effect in Sprague-Dawley rat spinal nerve injury-induced neuropathic pain model at 10 or 30 mg/kg; format: functional, organism-based
# [28] = Half life in rat at 2 mg/kg, iv; format: ADME, organism-based; conditions: in vivo
# [29] = Intrinsic clearance in rat liver microsomes; format: ADME; conditions: read-out: CLH
# [30] = Tmax in rat at 3 mg/kg, po; format: ADME, organism-based; conditions: in vivo
# [31] = Half life in rat at 3 mg/kg, po; format: ADME, organism-based; conditions: in vivo
# [32] = Plasma clearance in rat at 3 mg/kg, po; format: ADME, organism-based
# [33] = Solubility of the compound at pH 7.2; format: physicochemical; conditions: buffer
# [34] = Half life in dog at 0.1 mg/kg, iv; format: ADME, organism-based, Canis lupus familiaris; conditions: in vivo
# [35] = biological target: T3, Sodium channel protein type 2 subunit alpha; test: Inhibition of human Nav1.2 expressed in SHSY5Y cells by IonWorks Quattro selectivity assay; format: cell-based, SH-SY5Y
# [36] = biological target: Sodium channel protein type 3 subunit alpha (Homo sapiens, UniProt Q9NY46); test: Inhibition of human Nav1.3 expressed in SHSY5Y cells by IonWorks Quattro selectivity assay; format: cell-based, SH-SY5Y
# [37] = Plasma clearance in dog at 0.1 mg/kg, iv; format: ADME, organism-based, Canis lupus familiaris
# [38] = Tmax in dog at 0.25 mg/kg, po; format: ADME, organism-based, Canis lupus familiaris; conditions: in vivo
# [39] = Plasma clearance in dog at 0.25 mg/kg, po; format: ADME, organism-based, Canis lupus familiaris
# [40] = Oral bioavailability in dog at 0.25 mg/kg; format: ADME, organism-based, Canis lupus familiaris; conditions: in vivo
# [41] = Volume of distribution in dog at 0.1 mg/kg, iv; format: ADME, organism-based, Canis lupus familiaris; conditions: in vivo
# [42] = biological target: T2, Sodium channel protein type 9 subunit alpha; test: Inhibition of human Nav1.7 expressed in SHSY5Y cells by FRET assay; format: cell-based, SH-SY5Y
# Rattus norvegicus [43] = test: Antallodynic effect in Sprague-Dawley rat tibial nerve transection-induced mechanical allodynia model assessed as 50% shift in paw withdrawal threshold in ipsilateral paw at 10 mg/kg, single dose after 1.5 hrs (reference value: 1.7 +/- 0.2 g); format: functional
# Outline: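 Rat tibial nerve transection neuropathic pain model; mechanical allodynia read as 50% paw withdrawal threshold (g) of the ipsilateral hindpaw. The threshold is taken at baseline and again 1.5 h after a single dose. Data are given as mean ± SEM, with significance set at P < 0.05.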
# T1 sequence (Q9Y5Y9 whole entry): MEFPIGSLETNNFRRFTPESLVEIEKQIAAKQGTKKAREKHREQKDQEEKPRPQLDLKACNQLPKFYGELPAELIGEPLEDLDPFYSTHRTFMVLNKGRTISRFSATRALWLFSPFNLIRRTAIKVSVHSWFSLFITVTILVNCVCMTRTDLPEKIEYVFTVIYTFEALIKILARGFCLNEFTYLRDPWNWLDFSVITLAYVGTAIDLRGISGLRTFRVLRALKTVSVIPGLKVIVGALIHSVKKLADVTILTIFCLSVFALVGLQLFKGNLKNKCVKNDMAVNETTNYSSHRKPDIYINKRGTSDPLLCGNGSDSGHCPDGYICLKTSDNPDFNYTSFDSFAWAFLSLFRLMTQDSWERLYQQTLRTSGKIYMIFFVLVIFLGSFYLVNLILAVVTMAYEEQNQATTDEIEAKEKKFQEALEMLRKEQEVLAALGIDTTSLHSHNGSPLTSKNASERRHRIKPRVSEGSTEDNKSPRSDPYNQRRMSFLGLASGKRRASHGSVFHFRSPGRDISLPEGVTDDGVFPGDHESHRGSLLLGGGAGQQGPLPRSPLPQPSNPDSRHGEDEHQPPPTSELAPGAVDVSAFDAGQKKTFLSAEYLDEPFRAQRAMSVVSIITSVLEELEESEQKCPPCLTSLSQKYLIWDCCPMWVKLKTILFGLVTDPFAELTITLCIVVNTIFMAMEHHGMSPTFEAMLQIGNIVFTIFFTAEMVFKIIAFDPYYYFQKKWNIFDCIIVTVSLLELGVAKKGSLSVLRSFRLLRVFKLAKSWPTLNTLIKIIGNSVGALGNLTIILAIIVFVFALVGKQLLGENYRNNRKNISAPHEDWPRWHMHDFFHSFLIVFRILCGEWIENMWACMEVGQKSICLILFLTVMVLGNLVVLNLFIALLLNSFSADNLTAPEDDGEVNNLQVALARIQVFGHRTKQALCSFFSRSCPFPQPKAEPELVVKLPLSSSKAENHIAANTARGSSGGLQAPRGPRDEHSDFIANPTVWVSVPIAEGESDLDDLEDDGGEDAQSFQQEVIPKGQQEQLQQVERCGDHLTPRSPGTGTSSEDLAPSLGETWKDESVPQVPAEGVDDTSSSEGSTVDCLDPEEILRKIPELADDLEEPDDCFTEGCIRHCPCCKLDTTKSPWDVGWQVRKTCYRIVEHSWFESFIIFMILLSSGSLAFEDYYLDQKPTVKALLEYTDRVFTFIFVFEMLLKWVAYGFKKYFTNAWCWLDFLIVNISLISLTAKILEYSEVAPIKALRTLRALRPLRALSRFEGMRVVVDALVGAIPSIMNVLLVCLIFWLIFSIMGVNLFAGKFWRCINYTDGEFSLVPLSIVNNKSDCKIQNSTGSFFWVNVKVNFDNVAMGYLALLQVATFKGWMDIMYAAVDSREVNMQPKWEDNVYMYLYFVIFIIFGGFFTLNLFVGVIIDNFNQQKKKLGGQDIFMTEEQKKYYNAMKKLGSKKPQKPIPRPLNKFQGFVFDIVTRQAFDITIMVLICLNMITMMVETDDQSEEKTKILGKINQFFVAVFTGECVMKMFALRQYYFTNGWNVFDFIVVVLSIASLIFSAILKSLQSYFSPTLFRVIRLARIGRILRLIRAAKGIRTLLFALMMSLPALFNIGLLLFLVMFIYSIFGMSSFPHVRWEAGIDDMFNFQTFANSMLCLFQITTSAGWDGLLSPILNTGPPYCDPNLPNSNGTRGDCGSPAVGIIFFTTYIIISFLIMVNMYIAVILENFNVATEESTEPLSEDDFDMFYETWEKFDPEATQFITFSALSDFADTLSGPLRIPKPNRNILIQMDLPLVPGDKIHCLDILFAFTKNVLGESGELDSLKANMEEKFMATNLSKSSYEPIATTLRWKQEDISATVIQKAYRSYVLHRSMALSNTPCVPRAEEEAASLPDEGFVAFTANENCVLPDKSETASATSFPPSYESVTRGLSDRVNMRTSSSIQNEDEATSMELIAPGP
structure (smiles),measurement,setting,value
Cn1nccc1C(=O)Nc1ccc(-c2ccccc2Cl)c(N)n1,IC50,[1],4.9 µM
CNC(=O)c1ccc(-c2ccc(Cl)cc2)c(N)n1,IC50,[1],> 32 µM
COc1ccc(Cl)c(-c2ccc(NC(=O)c3ccnn3C)nc2N)c1 [PF-04531083],CL/F,[2],11.4 mL/min/kg
same,IC50,[3],36 µM
same,Tmax,[4],1.3 h
same,IC50,[5],37 µM
same,IC50,[6],37 µM
same,IC50,[7],0.54 µM
same,bioavailability,[8],59%
same,IC50,[9],0.19 µM
same,Activity,Rattus norvegicus [10],7.3 g
same,IC50,[1],0.7 µM
same,half-life,[11],3.9 h
same,Vd,[12],2.25 L/kg
same,IC50,[13],0.2 µM
same,fraction unbound,[14],0.2
same,clearance,[15],6.7 mL/min/kg
same,Activity,Rattus norvegicus [16],Non-toxic
COc1ccc(Cl)c(-c2ccc(NC(=O)C(C)C)nc2N)c1,IC50,[1],4 µM
CNC(=O)c1ccc(-c2cc(Cl)cc(Cl)c2Cl)c(N)n1,CL/F,[17],13.3 mL/min/kg
same,Vd,[18],3 L/kg
same,IC50,[3],19 µM
same,IC50,[19],30 µM
same,Tmax,[20],1 h
same,IC50,[5],9 µM
same,bioavailability,[21],91%
same,IC50,[22],14 µM
same,microsomal CLint,[23],7.1 µL/min/mg
same,clearance,[24],11.7 mL/min/kg
same,IC50,[6],13 µM
same,IC50,[7],0.44 µM
same,IC50,[9],0.19 µM
same,half-life,[25],4.6 h
same,IC50,[1],2.6 µM
same,IC50,[26],12.8 µM
same,Activity,Rattus norvegicus [27],Active
same,IC50,[13],0.31 µM
same,half-life,[28],4 h
same,microsomal CLint,[29],< 9 µL/min/mg
CC(=O)Nc1ccc(-c2cc(Cl)cc(Cl)c2Cl)c(N)n1,Tmax,[30],0.75 h
same,IC50,[22],3.5 µM
same,microsomal CLint,[23],41 µL/min/mg
same,half-life,[31],4.1 h
same,CL/F,[32],204 mL/min/kg
same,IC50,[1],0.16 µM
same,microsomal CLint,[29],29 µL/min/mg
Cn1nccc1C(=O)Nc1ccc(-c2cc(Cl)ccc2Cl)c(N)n1,IC50,[1],0.92 µM
COc1ccc(Cl)c(-c2ccc(NC(=O)c3conc3C)nc2N)c1,IC50,[1],0.5 µM
CNC(=O)c1ccc(-c2cc(Cl)ccc2Cl)c(N)n1,IC50,[1],12 µM
CNC(=O)c1ccc(-c2cc(Cl)cc(Cl)c2)c(N)n1,IC50,[1],> 32 µM
Nc1nnc(-c2cccc(Cl)c2Cl)c(N)n1 [LAMOTRIGINE],IC50,[22],17 µM
same,IC50,[1],98 µM
Cc1nocc1C(=O)Nc1ccc(-c2cc(Cl)cc(Cl)c2Cl)c(N)n1,solubility,[33],< 0.1 µg/mL
Cn1nccc1C(=O)Nc1ccc(-c2ccc(F)cc2Cl)c(N)n1,IC50,[1],> 31 µM
CNC(=O)c1ccc(-c2cccc(Cl)c2)c(N)n1,IC50,[1],> 32 µM
CNC(=O)c1ccc(-c2ccccc2Cl)c(N)n1,IC50,[1],> 32 µM
Cc1nocc1C(=O)Nc1ccc(-c2ccccc2OC(F)(F)F)c(N)n1,IC50,[19],> 30 µM
same,half-life,[34],9.7 h
same,IC50,[35],10 µM
same,IC50,[36],10 µM
same,IC50,[7],0.33 µM
same,clearance,[37],6.2 mL/min/kg
same,IC50,[9],0.26 µM
same,Activity,Rattus norvegicus [10],Active
same,IC50,[1],0.53 µM
same,Tmax,[38],3.5 h
same,CL/F,[39],10 mL/min/kg
same,bioavailability,[40],63%
same,Vd,[41],5.3 L/kg
same,IC50,[42],10 µM
CNC(=O)c1cnc(N)c(-c2cc(Cl)cc(Cl)c2Cl)c1,IC50,[22],6.9 µM
same,IC50,[1],24 µM
Cn1nccc1C(=O)Nc1ccc(-c2cc(Cl)cc(Cl)c2Cl)c(N)n1,IC50,[1],0.75 µM
same,solubility,[33],< 0.1 µg/mL
Cn1nccc1C(=O)Nc1ccc(-c2ccccc2OC(F)(F)F)c(N)n1,IC50,[1],2.4 µM
COc1ccc(Cl)cc1-c1ccc(NC(=O)c2ccnn2C)nc1N,IC50,[1],7.4 µM
CC(C)C[C@H](CN)CC(=O)O [PREGABALIN],Activity,Rattus norvegicus [43],5.8 g
